From ChEMBL document CHEMBL4346672, “Antimicrobial and KPC/AmpC inhibitory activity of functionalized benzosiloxaboroles” (Eur J Med Chem, 2019)
≈ marks a conversion by molar mass, not a printed value. Calls of active or inactive are those of the source. The calls are words filed in the database; no cut-off is given here.

Tests used:
Escherichia coli = test: Antibacterial activity against Escherichia coli ATCC 25922 measured after 18 hrs by CLSI broth dilution method; assay type: functional; conditions: ATCC 25922, 18 h
How it was run: (§1)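 Broth MIC in Mueller-Hinton II broth following CLSI, compounds dissolved in DMSO. Strains subcultured twice on tryptic soy agar before testing. Growth read after 35 °C, 18 h.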

Staphylococcus aureus [1] = test: Antibacterial activity against Staphylococcus aureus ATCC 6538P measured after 18 hrs by CLSI broth dilution method; assay type: functional; how it was run: as §1
Pichia kudriavzevii = test: Antifungal activity against Candida krusei ATCC 6258 assessed as decrease in fungal cell growth at 0.78 to 12.5 mg/L incubated for 24 hrs by CLSI broth dilution method; assay type: functional; conditions: ATCC 6258, 24 h
How it was run: (§2)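 Yeast broth dilution in RPMI 1640 with 2% glucose, compounds in DMSO. Yeasts pre-grown on Sabouraud dextrose agar. Growth read after 35 °C, 24 h.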

Candida tropicalis [2] = test: Antifungal activity against Candida tropicalis IBA 171 assessed as decrease in fungal cell growth at 0.78 to 12.5 mg/L incubated for 24 hrs by CLSI broth dilution method; assay type: functional; conditions: IBA 171, 24 h; how it was run: as §2
Proteus mirabilis [3] = test: Antibacterial activity against Proteus mirabilis ATCC 12453 assessed as diameter of zone inhibition measured after 18 hrs by CLSI disc diffusion method; assay type: functional
How it was run: (§3)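 Disc diffusion on Mueller-Hinton II agar. Compounds dissolved in DMSO. Strains stored at -80 °C and subcultured twice on tryptic soy agar before testing. Inhibition zones read after 35 °C, 18 h.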

Candida albicans = test: Antifungal activity against Candida albicans ATCC 90028 assessed as diameter of zone inhibition incubated for 24 hrs by CLSI disc diffusion method; assay type: functional
How it was run: (§4)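 Yeast disc diffusion on Mueller-Hinton agar supplemented with 2% glucose and 0.5 mg/L methylene blue. Compounds in DMSO. Yeasts subcultured on Sabouraud dextrose agar before testing. Zones read after 35 °C, 24 h.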

Burkholderia cepacia = test: Antibacterial activity against Burkholderia cepacia ATCC 25416 assessed as diameter of zone inhibition measured after 18 hrs by CLSI disc diffusion method; assay type: functional; how it was run: as §3
Candida tropicalis [4] = test: Antifungal activity against Candida tropicalis IBA 171 assessed as diameter of zone inhibition incubated for 24 hrs by CLSI disc diffusion method; assay type: functional; how it was run: as §4
[5] = test system: Stenotrophomonas maltophilia; test: Antibacterial activity against Stenotrophomonas maltophilia ATCC 13637 assessed as diameter of zone inhibition measured after 18 hrs by CLSI disc diffusion method; assay type: functional; how it was run: as §3
Enterococcus faecalis [6] = test: Antibacterial activity against Enterococcus faecalis ATCC 29212 assessed as diameter of zone inhibition measured after 18 hrs by CLSI disc diffusion method; assay type: functional; how it was run: as §3
Acinetobacter baumannii [7] = test: Antibacterial activity against Acinetobacter baumannii ATCC 19606 assessed as fold reduction of MIC in presence of efflux pump inhibitor PAbetaN incubated for 18 hrs by broth microdilution method; assay type: functional
How it was run: (§5)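 MICs determined with and without PAβN at 50 mg/L in Mueller-Hinton broth containing 1 mM MgSO₄. 2-fold serial dilutions per CLSI. Fold change taken from the paired MICs after 35 °C, 18 h.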

Serratia marcescens [8] = test: Antibacterial activity against Serratia marcescens ATCC 13880 assessed as fold reduction of MIC in presence of efflux pump inhibitor PAbetaN incubated for 18 hrs by broth microdilution method; assay type: functional; how it was run: as §5
[9] = test system: Staphylococcus epidermidis; test: Antibacterial activity against Staphylococcus epidermidis ATCC 12228 assessed as diameter of zone inhibition measured after 18 hrs by CLSI disc diffusion method; assay type: functional; how it was run: as §3
Enterobacter cloacae [10] = test: Antibacterial activity against Enterobacter cloacae DSM 6234 assessed as fold reduction of MIC in presence of efflux pump inhibitor PAbetaN incubated for 18 hrs by broth microdilution method; assay type: functional; how it was run: as §5
Enterococcus faecium [11] = test: Antibacterial activity against Enterococcus faecium ATCC 6057 assessed as diameter of zone inhibition measured after 18 hrs by CLSI disc diffusion method; assay type: functional; how it was run: as §3
Klebsiella pneumoniae [12] = test: Antibacterial activity against Klebsiella pneumoniae ATCC 13883 assessed as fold reduction of MIC in presence of efflux pump inhibitor PAbetaN incubated for 18 hrs by broth microdilution method; assay type: functional; how it was run: as §5
Enterococcus faecium [13] = test: Antibacterial activity against Enterococcus faecium ATCC 6057 measured after 18 hrs by CLSI broth dilution method; assay type: functional; conditions: ATCC 6057, 18 h; how it was run: as §1
Serratia marcescens [14] = test: Antibacterial activity against Serratia marcescens ATCC 13880 measured after 18 hrs by CLSI broth dilution method; assay type: functional; conditions: ATCC 13880, 18 h; how it was run: as §1
Proteus mirabilis [15] = test: Antibacterial activity against Proteus mirabilis ATCC 12453 measured after 18 hrs by CLSI broth dilution method; assay type: functional; conditions: ATCC 12453, 18 h; how it was run: as §1
[16] = test system: Meyerozyma guilliermondii; test: Antifungal activity against Candida guilliermondii IBA 155 assessed as decrease in fungal cell growth at 0.78 to 12.5 mg/L incubated for 24 hrs by CLSI broth dilution method; assay type: functional; conditions: IBA 155, 24 h; how it was run: as §2
Pseudomonas aeruginosa [17] = test: Antibacterial activity against Pseudomonas aeruginosa ATCC 27853 assessed as diameter of zone inhibition measured after 18 hrs by CLSI disc diffusion method; assay type: functional, organism-based; how it was run: as §3
[18] = test system: Meyerozyma guilliermondii; test: Antifungal activity against Candida guilliermondii IBA 155 assessed as diameter of zone inhibition incubated for 24 hrs by CLSI disc diffusion method; assay type: functional; how it was run: as §4
Proteus mirabilis [19] = test: Antibacterial activity against Proteus mirabilis ATCC 12453 assessed as fold reduction of MIC in presence of efflux pump inhibitor PAbetaN incubated for 18 hrs by broth microdilution method; assay type: functional; how it was run: as §5
Enterobacter cloacae [20] = test: Antibacterial activity against Enterobacter cloacae DSM 6234 measured after 18 hrs by CLSI broth dilution method; assay type: functional; conditions: DSM 6234, 18 h; how it was run: as §1
Enterococcus faecalis [21] = test: Antibacterial activity against Enterococcus faecalis ATCC 29212 measured after 18 hrs by CLSI broth dilution method; assay type: functional; conditions: ATCC 29212, 18 h; how it was run: as §1
Acinetobacter baumannii [22] = test: Antibacterial activity against Acinetobacter baumannii ATCC 19606 assessed as diameter of zone inhibition measured after 18 hrs by CLSI disc diffusion method; assay type: functional; how it was run: as §3
Pseudomonas aeruginosa [23] = test: Antibacterial activity against Pseudomonas aeruginosa ATCC 27853 measured after 18 hrs by CLSI broth dilution method; assay type: functional; conditions: ATCC 27853, 18 h; how it was run: as §1
Candida parapsilosis = test: Antifungal activity against Candida parapsilosis ATCC 22019 assessed as decrease in fungal cell growth at 0.78 to 12.5 mg/L incubated for 24 hrs by CLSI broth dilution method; assay type: functional; conditions: Lodderomyces parapsilosis, ATCC 22019, 24 h; how it was run: as §2
[24] = test system: Staphylococcus epidermidis; test: Antibacterial activity against Staphylococcus epidermidis ATCC 12228 measured after 18 hrs by CLSI broth dilution method; assay type: functional; conditions: ATCC 12228, 18 h; how it was run: as §1
Bacillus subtilis = test: Antibacterial activity against Bacillus subtilis ATCC 6633 assessed as diameter of zone inhibition measured after 18 hrs by CLSI disc diffusion method; assay type: functional; how it was run: as §3
Staphylococcus aureus [25] = test: Antibacterial activity against Staphylococcus aureus ATCC 6538P assessed as diameter of zone inhibition measured after 18 hrs by CLSI disc diffusion method; assay type: functional; how it was run: as §3
Klebsiella pneumoniae [26] = conditions: ATCC 13883
[27] = test system: Bordetella bronchiseptica; test: Antibacterial activity against Bordetella bronchiseptica ATCC 4617 assessed as diameter of zone inhibition measured after 18 hrs by CLSI disc diffusion method; assay type: functional; how it was run: as §3
[28] = test system: Stenotrophomonas maltophilia; test: Antibacterial activity against Stenotrophomonas maltophilia ATCC 13637 assessed as fold reduction of MIC in presence of efflux pump inhibitor PAbetaN incubated for 18 hrs by broth microdilution method; assay type: functional; how it was run: as §5

Row | Structure (SMILES) | MIC (Escherichia coli) [µg/mL] | MIC (Staphylococcus aureus [1]) [µg/mL] | MIC (Pichia kudriavzevii) [µg/mL] | MIC (Candida tropicalis [2]) [µg/mL] | diameter of the inhibition zone (DIZ) (Proteus mirabilis [3]) | diameter of the inhibition zone (DIZ) (Candida albicans) | diameter of the inhibition zone (DIZ) (Burkholderia cepacia) | diameter of the inhibition zone (DIZ) (Candida tropicalis [4]) | diameter of the inhibition zone (DIZ) [5] | diameter of the inhibition zone (DIZ) (Enterococcus faecalis [6]) | fold change (FC) (Acinetobacter baumannii [7]) | fold change (FC) (Serratia marcescens [8]) | diameter of the inhibition zone (DIZ) [9] [mm] | fold change (FC) (Enterobacter cloacae [10]) | diameter of the inhibition zone (DIZ) (Enterococcus faecium [11]) | fold change (FC) (Klebsiella pneumoniae [12]) | MIC (Enterococcus faecium [13]) [µg/mL] | MIC (Serratia marcescens [14]) [µg/mL] | MIC (Proteus mirabilis [15]) [µg/mL] | MIC [16] [µg/mL] | other results
1 | C[Si]1(C)OB(O)c2ccc(C=O)c(F)c21 | > 400 | 25 (≈ 112 µM) | > 400 | 200 (≈ 893 µM) | inactive | inactive | inactive | inactive | inactive | inactive | 4 | 16 | 27 | 16 | inactive | 4 | 200 (≈ 893 µM) | > 400 | > 400 | > 400 | diameter of the inhibition zone (DIZ) (Pseudomonas aeruginosa [17]): inactive; diameter of the inhibition zone (DIZ) [18]: inactive; fold change (FC) (Proteus mirabilis [19]): 4; MIC (Enterobacter cloacae [20]): > 400 µg/mL; MIC (Enterococcus faecalis [21]): 400 µg/mL (≈ 1790 µM); diameter of the inhibition zone (DIZ) (Acinetobacter baumannii [22]): inactive; MIC (Pseudomonas aeruginosa [23]): > 400 µg/mL; MIC (Candida parapsilosis): 400 µg/mL (≈ 1790 µM); MIC [24]: 50 µg/mL (≈ 223 µM); diameter of the inhibition zone (DIZ) (Bacillus subtilis): 22 mm; diameter of the inhibition zone (DIZ) (Staphylococcus aureus [25]): 21 mm; DIZ (Klebsiella pneumoniae [26]): inactive; diameter of the inhibition zone (DIZ) [27]: inactive; fold change (FC) [28]: 16
2 | C[Si]1(C)OB(O)c2cccc(B(O)O)c21 | > 400 | 400 (≈ 1800 µM) | 50 (≈ 225 µM) | 400 (≈ 1800 µM) | inactive | inactive | inactive | inactive | 12 mm | inactive | 2 | 2 | 22 | 8 | inactive | 4 | 400 (≈ 1800 µM) | > 400 | > 400 | > 400 | diameter of the inhibition zone (DIZ) (Pseudomonas aeruginosa [17]): inactive; diameter of the inhibition zone (DIZ) [18]: inactive; fold change (FC) (Proteus mirabilis [19]): 0; MIC (Enterobacter cloacae [20]): > 400 µg/mL; MIC (Enterococcus faecalis [21]): > 400 µg/mL; diameter of the inhibition zone (DIZ) (Acinetobacter baumannii [22]): inactive; MIC (Pseudomonas aeruginosa [23]): > 400 µg/mL; MIC (Candida parapsilosis): 400 µg/mL (≈ 1800 µM); MIC [24]: 200 µg/mL (≈ 901 µM); diameter of the inhibition zone (DIZ) (Bacillus subtilis): 15 mm; diameter of the inhibition zone (DIZ) (Staphylococcus aureus [25]): 11 mm; DIZ (Klebsiella pneumoniae [26]): inactive; diameter of the inhibition zone (DIZ) [27]: inactive; fold change (FC) [28]: 16
3 | C[Si]1(C)OB(O)c2cc(F)c(C=O)c(F)c21 | > 400 | 200 (≈ 826 µM) | 25 (≈ 103 µM) | 100 (≈ 413 µM) | inactive | inactive | inactive | inactive | 11 mm | inactive | 4 | 4 | 22 | 16 | inactive | 4 | 50 (≈ 207 µM) | > 400 | > 400 | 200 (≈ 826 µM) | diameter of the inhibition zone (DIZ) (Pseudomonas aeruginosa [17]): inactive; diameter of the inhibition zone (DIZ) [18]: inactive; fold change (FC) (Proteus mirabilis [19]): 2; MIC (Enterobacter cloacae [20]): > 400 µg/mL; MIC (Enterococcus faecalis [21]): 400 µg/mL (≈ 1650 µM); diameter of the inhibition zone (DIZ) (Acinetobacter baumannii [22]): inactive; MIC (Pseudomonas aeruginosa [23]): > 400 µg/mL; MIC (Candida parapsilosis): 25 µg/mL (≈ 103 µM); MIC [24]: 100 µg/mL (≈ 413 µM); diameter of the inhibition zone (DIZ) (Bacillus subtilis): 14 mm; diameter of the inhibition zone (DIZ) (Staphylococcus aureus [25]): 21 mm; DIZ (Klebsiella pneumoniae [26]): inactive; diameter of the inhibition zone (DIZ) [27]: inactive; fold change (FC) [28]: 8
